One assay deals with T1, PTP1B (Homo sapiens, UniProt P18031).
T1 sequence (P18031 1-435): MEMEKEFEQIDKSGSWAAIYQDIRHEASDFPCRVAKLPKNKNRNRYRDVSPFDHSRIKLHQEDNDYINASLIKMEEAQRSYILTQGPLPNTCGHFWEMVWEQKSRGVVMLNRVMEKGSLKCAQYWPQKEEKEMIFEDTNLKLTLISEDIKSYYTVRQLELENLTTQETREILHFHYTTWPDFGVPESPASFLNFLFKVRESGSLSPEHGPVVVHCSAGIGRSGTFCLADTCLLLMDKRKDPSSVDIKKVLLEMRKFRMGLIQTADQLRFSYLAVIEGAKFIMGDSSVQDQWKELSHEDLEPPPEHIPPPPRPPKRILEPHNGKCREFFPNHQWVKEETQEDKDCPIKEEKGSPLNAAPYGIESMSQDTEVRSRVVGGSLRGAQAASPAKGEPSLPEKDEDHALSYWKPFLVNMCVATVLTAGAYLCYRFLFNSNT
Put plainly: PTP-catalyzed pNPP hydrolysis, PTP1B. It is filed as biochemical. Put shortly: (§1)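 pNPP hydrolysis was run at 25 °C in 50 mM 3,3-dimethylglutarate, pH 7.0, 1 mM EDTA, ionic strength 0.15 M (NaCl). pNPP was fixed at each enzyme's experimentally determined Km, and reactions were started with enzyme. They were quenched with NaOH and corrected with no-enzyme controls. p-Nitrophenol was read at 405 nm. IC50 was fitted from AI/A0 = IC50/(IC50+[I]).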

The target of a further assay is T2, Lyp (Homo sapiens, UniProt Q9Y2R2).
T2 sequence (Q9Y2R2 1-807): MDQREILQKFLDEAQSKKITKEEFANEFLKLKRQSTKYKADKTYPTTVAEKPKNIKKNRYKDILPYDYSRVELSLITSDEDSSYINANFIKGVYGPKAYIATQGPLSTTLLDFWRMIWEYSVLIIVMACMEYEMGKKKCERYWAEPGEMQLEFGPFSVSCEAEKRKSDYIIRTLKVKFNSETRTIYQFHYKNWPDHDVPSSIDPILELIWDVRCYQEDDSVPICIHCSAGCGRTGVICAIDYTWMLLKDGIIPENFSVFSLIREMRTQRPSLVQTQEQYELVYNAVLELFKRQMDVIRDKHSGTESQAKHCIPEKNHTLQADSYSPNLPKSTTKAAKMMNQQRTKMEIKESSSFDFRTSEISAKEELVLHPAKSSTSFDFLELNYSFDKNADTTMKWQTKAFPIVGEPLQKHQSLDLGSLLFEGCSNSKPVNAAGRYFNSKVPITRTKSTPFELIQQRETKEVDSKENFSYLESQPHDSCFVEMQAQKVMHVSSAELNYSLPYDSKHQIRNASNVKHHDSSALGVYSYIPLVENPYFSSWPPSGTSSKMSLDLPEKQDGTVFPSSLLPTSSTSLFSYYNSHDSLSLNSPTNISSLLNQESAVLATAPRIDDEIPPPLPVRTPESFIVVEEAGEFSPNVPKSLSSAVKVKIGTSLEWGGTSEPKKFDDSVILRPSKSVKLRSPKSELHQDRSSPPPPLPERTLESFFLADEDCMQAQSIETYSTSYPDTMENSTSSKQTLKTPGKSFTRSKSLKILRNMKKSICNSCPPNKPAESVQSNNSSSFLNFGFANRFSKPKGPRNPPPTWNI
Put plainly: PTP-catalyzed pNPP hydrolysis, Lyp. It is filed as biochemical. Put shortly: as §1

Assay [1] has as its system Jurkat T cells. Put plainly: TCR-mediated tyrosine phosphorylation in Jurkat T cells. To be noted: 2 h pretreatment (2 µM; TTN 2–4 µM), 10 µg/mL anti-CD3. Format: cell-based.
Assay [2] relates to Jurkat T cells. Put plainly: TCR-mediated ERK1/2 activation in Jurkat T cells. It is filed as cell-based. To be noted: 2 h pretreatment (2 µM), 10 µg/mL anti-CD3.
The test system of assay [3] is macrophage progenitor cells expressing MIEG3, wild-type SHP2, or SHP2/E76K. Put plainly: GM-CSF induced ERK1/2 activation in macrophage progenitors. Format: cell-based. The settings on record: 2 µM for 2 hours, GM-CSF 50 ng/mL for 60 minutes. A digest of the protocol:
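Bone marrow low-density mononuclear cells were transduced (empty vector, wild-type SHP2 or SHP2/E76K), EGFP-sorted and grown 5 days in M-CSF 100 ng/mL to give macrophage progenitors. These were serum- and growth factor-starved 16 h, pretreated 2 h with DMSO or 2 µM test compound, then left unstimulated or given GM-CSF 50 ng/mL for 60 min. Extracts were immunoblotted for phospho-ERK1/2 and total ERK1/2.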

The next assay has as its system human primary T-cell. To be noted: ref Shim et al., 2002; cited from earlier work.

Where “and” joins values, the source holds several entries; their conditions need not be identical. Equal entries are not always repeated.

As for `C=C/C(=C/C(=O)C[C@H](C)C[C@@H](C)CC[C@H](O)[C@H](C)C(=O)C[C@@H](O)[C@H](C)[C@@H](C)OC(=O)C[C@@H](O)C1=C(C)C(=O)OC1=O)CC` [TTN, tautomycetin], the IC50 against PTP1B turned out to be 41.2 ± 4.4 µM; against Lyp it was 20 ± 2 µM. In addition, in the assay on Jurkat T cells [1], the “effect on TCR-mediated tyrosine phosphorylation” value was “efficiently attenuated”. In the assay with Jurkat T cells [2], the “effect on TCR-mediated ERK1/2 activation” value is recorded as “strongly reduced”. Also, in assay [3], the “effect on ERK1/2 hyperactivation in SHP2/E76K-expressing cells” value is “effectively inhibited”. Further, the “effect on GM-CSF induced ERK1/2 activation” value in assay [3] is given as “abrogated”. Moreover, in the assay on human primary T-cell, the “concentration inhibiting human primary T-cell tyrosine phosphorylation” value is 1 µg/mL and 1.65 µM.

The IC50 is the concentration that inhibits the measured activity by half. Higher therefore signals lower potency.

The values above are taken from PMC3034256 (Chemistry & biology, 2011).
